Calls of active or inactive are those of the source. No cut-off for these calls is given here. Residues, ends and D or L forms follow the SMILES beside them. *: point of attachment. Cbz = O=C(OCc1ccccc1)*; CH2F = FC*
Experiments:
HL-60 [1] = assay: Cytotoxicity against human HL60 cells; assay type: functional, cell-based
HL-60 [2] = assay: Inhibition of chymotrypsin-like activity of proteasome in human HL60 cells at 100 nM
Procedure, shortened: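 Lysates of HL60 cells treated with compound; chymotrypsin-like proteasome activity of the lysate measured in vitro.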

[3] = Inhibition of cap-dependent […] of firefly luciferase in mouse Krebs2 cell extract; assay type: functional, cell-free
HepG2 [4] = assay: Cytotoxicity against human HepG2 cells after 72 hrs by MTS assay; assay type: functional, cell-based
Procedure, shortened: (§1)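 Human cancer lines treated for 72 h and proliferation/viability read by MTS assay; dose-response curves in duplicate with IC50 taken from the curves; MCF7R is the P-gp (MDR1)-expressing resistant line.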

HCT-15 = assay: Cytotoxicity against human HCT15 cells after 72 hrs by MTS assay; assay type: functional, cell-based; procedure, shortened: as §1
MCF7 [5] = assay: Cytotoxicity against human MCF7 cells after 72 hrs by MTS assay; assay type: functional, cell-based; procedure, shortened: as §1
HL-60 [6] = assay: Cytotoxicity against human HL60 cells after 72 hrs by MTS assay; assay type: functional, cell-based; settings: HL-60, 72 h
Procedure, shortened: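 HL60 cells exposed to compound for 72 h; proliferation/viability read by MTS assay. IC50 taken from dose-response curves run in duplicate.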

HCT-116 = assay: Cytotoxicity against human HCT116 cells after 72 hrs by MTS assay; assay type: functional, cell-based; settings: HCT-116, 72 h; procedure, shortened: as §1
MCF7 [7] = assay: Cytotoxicity against human MCF7 cells expressing P-glycoprotein after 72 hrs by MTS assay; assay type: functional, cell-based; procedure, shortened: as §1
KB = assay: Cytotoxicity against human KB cells after 72 hrs by MTS assay; assay type: functional, cell-based; procedure, shortened: as §1
[8] = Drug localization in mitochondria of human HeLa cells at 50 uM after 2 hrs by Mito-Tracker Red dye; assay type: ADME
Procedure, shortened: (§2)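 Live HeLa cells incubated with 50 μM fluorescent probe for 2 h, then 15 min with 1 μM organelle dye: Mito-Tracker Red (mitochondria), ER-tracker red (endoplasmic reticulum), or BODIPY 558/568 brefeldin A (ER plus Golgi). Localization judged by overlap of probe and dye signals in merged confocal images.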

[9] = Drug localization in endoplasmic reticulum of human HeLa cells at 50 uM after 2 hrs by ER tracker; assay type: ADME, cell-based; procedure, shortened: as §2
[10] = target: ATP-dependent translocase ABCB1 (Homo sapiens, UniProt P08183); assay: Inhibition of P-glycoprotein expressing human MCF7 cells assessed as change in rhodamine 123 efflux at 0.1 to 1 uM; assay type: cell-based
HeLa = assay: Binding affinity to eIF4A in human HeLa cell extract by agarose pulldown assay; assay type: cell-free
HL-60 [11] = assay: Cell cycle arrest in human HL60 cells assessed as increase in G0/G1 peak at 200 nM after 48 hrs by FACS analysis; assay type: functional, cell-based
Procedure, shortened: (§3)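 HL60 cells treated for 48 h; vehicle control 1% DMSO, doxorubicin as positive control. Propidium iodide staining, DNA content by flow cytometry giving cell-cycle distribution (G2/M, G0-G1 peaks); n = 4, each sample in duplicate.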

[12] = Drug localization in mitochondria of human HeLa cells after 2 hrs by Mito-Tracker Red dye
[13] = Drug localization in golgi apparatus of human HeLa cells after 2 hrs by Brefeldin tracker; assay type: ADME, cell-based; procedure, shortened: as §2
[14] = Drug localization in endoplasmic reticulum of human HeLa cells after 2 hrs by ER tracker; assay type: ADME, cell-based; procedure, shortened: as §2
HL-60 [15] = assay: Cell cycle arrest in human HL60 cells assessed as increase in G0/G1 peak at 20 nM after 48 hrs by FACS analysis; assay type: functional, cell-based; procedure, shortened: as §3
HL-60 [16] = assay: Antiproliferative activity against human HL60 cells at 50 nM in presence of […] inhibitor 3-methyladenine; assay type: functional, cell-based
Procedure, shortened: (§4)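 HL60 cells exposed for 72 h, with or without co-treatment with Z-VAD-FMK (50 μM), necrostatin-1 (50 μM) or 3-methyladenine (2 mM). Antiproliferative effect was compared against vehicle.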

HL-60 [17] = assay: Antiproliferative activity against human HL60 cells at 50 nM in presence of caspase inhibitor Z-VAD-FMK; assay type: functional, cell-based; procedure, shortened: as §4
H9c2 [18] = assay: Induction of apoptosis in rat H9c2 cells at 0.5 to 50 nM after 24 hrs by FACS analysis; assay type: cell-based; settings: h9c2, 24 h, 0.05 µM
Procedure, shortened: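 Rat H9c2 cardiomyoblasts treated 24 h (0.5-50 nM) or 24, 48 and 72 h (20 nM) versus vehicle; annexin V plus propidium iodide labeling and FACS for apoptosis; viability in parallel by MTS; doxorubicin 1 μM as positive control.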

HL-60 [19] = assay: Inhibition of proteasome activity in human HL60 cells at 20 to 200 nM; assay type: subcellular
Procedure, shortened: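 Lysates of HL60 cells incubated with compound; in vitro chymotrypsin-like and trypsin-like proteasome activities measured with fluorogenic AMC substrates (LLVY-AMC, RLR-AMC).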

HL-60 [20] = assay: Antiproliferative activity against human HL60 cells at 50 nM in presence of […] inhibitor necrostatin 1; assay type: functional, cell-based; procedure, shortened: as §4
HL-60 [21] = assay: Cell cycle arrest in human HL60 cells assessed as accumulation of cells in G2/M phase at 200 nM after 48 hrs by FACS analysis; assay type: functional, cell-based; procedure, shortened: as §3
HL-60 [22] = assay: Induction of apoptosis in human HL60 cells assessed as caspase 3/7-mediated DEVD-AMC substrate cleavage at 1 to 1000 nM after 48 hrs by spectroscopy; assay type: functional, cell-based
Procedure, shortened: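 HL60 cells treated 48 h, doxorubicin as positive control; whole-cell extracts incubated with DEVD-AMC, fluorescence release followed over time; rate from slope of linear phase, expressed as fold-activation over DMSO-treated control.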

HL-60 [23] = assay: Cell cycle arrest in human HL60 cells assessed as accumulation of cells in G2/M phase at 20 nM after 48 hrs by FACS analysis; assay type: functional, cell-based; procedure, shortened: as §3
HepG2 [24] = assay: Enhancement of doxorubicin-induced cytotoxicity against human HepG2 cells after 72 hrs by MTS assay; assay type: functional, cell-based
Procedure, shortened: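 HepG2 cells given the test agent alone or together with 150 nM doxorubicin for 72 h; proliferation by MTS assay; duplicate experiments, n = 3.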

H9c2 [25] = assay: Induction of apoptosis in rat H9c2 cells at 1 uM after 24 hrs by FACS analysis; assay type: cell-based; settings: h9c2, 24 h
Procedure, shortened: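 Rat H9c2 cardiomyoblasts treated 24 h with compound or vehicle. Cells labeled with annexin V and propidium iodide and analyzed by FACS for apoptosis.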

HL-60 [26] = assay: Induction of apoptosis in human HL60 cells assessed as increase in caspase 3/7-mediated at 1 uM after 48 hrs measured by spectroscopy; assay type: functional
Procedure, shortened: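 HL60 cells treated 48 h. Whole-cell extracts tested for cleavage of the caspase-3 substrate DEVD-AMC, with fluorescence release read spectroscopically. Rates taken from the slope of the linear time course and expressed as fold-activation over the DMSO-treated control.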

[27] = Homo sapiens, HCT-15, 72 h, read-out: IC50
[28] = Homo sapiens, MCF7, 72 h, read-out: IC50
[29] = Homo sapiens, HepG2, 72 h, read-out: IC50

Sequence of ATP-dependent translocase ABCB1 (P08183 whole entry): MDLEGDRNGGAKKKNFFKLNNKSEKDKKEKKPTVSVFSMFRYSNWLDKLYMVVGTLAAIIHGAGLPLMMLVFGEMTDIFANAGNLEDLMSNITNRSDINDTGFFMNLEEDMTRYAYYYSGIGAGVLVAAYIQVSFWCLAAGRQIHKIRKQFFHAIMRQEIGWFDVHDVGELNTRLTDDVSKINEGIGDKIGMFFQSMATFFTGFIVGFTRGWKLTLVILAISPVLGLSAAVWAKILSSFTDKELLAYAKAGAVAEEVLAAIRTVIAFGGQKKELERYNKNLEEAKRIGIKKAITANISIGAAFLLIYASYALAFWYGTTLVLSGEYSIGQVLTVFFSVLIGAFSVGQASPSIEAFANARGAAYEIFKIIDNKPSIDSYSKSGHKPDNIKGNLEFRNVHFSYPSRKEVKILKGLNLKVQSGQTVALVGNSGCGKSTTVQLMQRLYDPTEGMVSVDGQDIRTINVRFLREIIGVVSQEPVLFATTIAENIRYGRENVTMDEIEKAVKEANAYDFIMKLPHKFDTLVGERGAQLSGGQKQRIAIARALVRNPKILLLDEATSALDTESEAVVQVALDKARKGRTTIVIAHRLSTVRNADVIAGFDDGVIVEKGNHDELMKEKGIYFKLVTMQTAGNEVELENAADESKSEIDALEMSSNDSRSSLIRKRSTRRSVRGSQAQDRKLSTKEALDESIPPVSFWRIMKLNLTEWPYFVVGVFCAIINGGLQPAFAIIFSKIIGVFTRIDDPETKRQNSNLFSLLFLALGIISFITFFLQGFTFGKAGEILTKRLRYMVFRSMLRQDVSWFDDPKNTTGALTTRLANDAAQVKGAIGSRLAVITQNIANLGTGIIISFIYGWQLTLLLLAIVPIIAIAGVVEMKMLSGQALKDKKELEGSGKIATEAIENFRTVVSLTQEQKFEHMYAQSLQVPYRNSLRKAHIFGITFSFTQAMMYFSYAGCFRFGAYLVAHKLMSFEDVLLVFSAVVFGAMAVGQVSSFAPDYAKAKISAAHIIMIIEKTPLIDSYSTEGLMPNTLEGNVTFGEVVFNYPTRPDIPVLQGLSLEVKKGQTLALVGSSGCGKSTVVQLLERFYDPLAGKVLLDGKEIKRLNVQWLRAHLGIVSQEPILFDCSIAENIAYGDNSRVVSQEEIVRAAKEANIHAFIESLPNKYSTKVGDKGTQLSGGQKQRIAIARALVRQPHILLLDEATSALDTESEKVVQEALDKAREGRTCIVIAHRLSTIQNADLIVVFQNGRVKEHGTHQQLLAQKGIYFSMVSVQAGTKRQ

COC(=O)C[C@H](NC(=O)[C@H](C)NC(=O)[C@@H](NC(=O)[C@H](C)NC(=O)OCc1ccccc1)[C@@H](C)O)C(=O)CF (Cbz-ATAD(OMe)-CH2F)
Activity (HL-60 [1]): Active

CC(C)C[C@H](NC(=O)[C@H](Cc1ccccc1)NC(=O)c1cnccn1)B(O)O
Activity (HL-60 [2]): Active

COC(=O)[C@H]1[C@@H](OC=O)[C@@]2(O)c3c(OC)cc(OC)cc3O[C@@]2(c2ccc(OC)cc2)[C@@H]1c1ccccc1
IC50 [3]: 3000 nM

CC(=O)O[C@@]12CO[C@@H]1C[C@H](O)[C@@]1(C)C(=O)[C@H](O)C3=C(C)[C@@H](OC(=O)[C@H](O)[C@@H](NC(=O)OC(C)(C)C)c4ccccc4)C[C@@](O)([C@@H](OC(=O)c4ccccc4)[C@H]21)C3(C)C.O.O.O [DOCETAXEL]
IC50 (HepG2 [4]; hepg2): Not Active | IC50 (HCT-15; [27]): 13 nM | IC50 (MCF7 [5]; mcf7): Not Active | IC50 (HL-60 [6]): 0.5 nM | IC50 (HCT-116): 0.5 nM | IC50 (MCF7 [7]; mcf7): Not Active | IC50 (KB): 0.2 nM

COC(=O)[C@H]1[C@@H](O)[C@@]2(O)c3c(OC)cc(O[C@@H]4O[C@@H]([C@H](O)CO)CO[C@H]4OC)cc3O[C@@]2(c2ccc(OC)cc2)[C@@H]1c1ccccc1 [SILVESTROL]
IC50 [3]: 300 nM

CC[C@]1(O)C[C@@H]2CN(CCc3c([nH]c4ccccc34)[C@@](C(=O)OC)(c3cc4c(cc3OC)N(C)[C@H]3[C@@](O)(C(=O)OC)[C@H](OC(C)=O)[C@]5(CC)C=CCN6CC[C@]43[C@@H]65)C2)C1 [VINBLASTINE]
IC50 (HepG2 [4]; hepg2): Not Active | IC50 (HCT-15; [27]): 10 nM | IC50 (MCF7 [5]; [28]): 4.6 nM | IC50 (HL-60 [6]): 1 nM | IC50 (HCT-116): 1.3 nM | IC50 (MCF7 [7]; mcf7): Not Active | IC50 (KB): 0.8 nM

COc1ccc2c(c1)O[C@@]1(c3ccc(Br)cc3)[C@H](c3ccccc3)[C@@H](C(=O)NCCOCCOCCNC(=O)Cc3cc(=O)oc4cc(N(C)C)ccc34)[C@@H](O)[C@@]21O
Activity [8]: Not Active | IC50 (HL-60 [6]): 130 nM | Activity [9]: Active

COc1ccc([C@@H]2C[C@@H](O)[C@@]3(O)c4c(OC)cc(OC)cc4O[C@@]23c2ccccc2)cc1
IC50 (HepG2 [4]; hepg2): Not Active | IC50 (HCT-15; hct-15): Not Active | IC50 (MCF7 [5]; mcf7): Not Active | IC50 (HL-60 [6]): > 10000 nM | IC50 (HCT-116): > 10000 nM | Activity [10]: Not Active | IC50 (MCF7 [7]; [28]): > 10000 nM | IC50 (KB): > 10000 nM

COc1cc(OC)c2c(c1)O[C@@]1(c3ccc(Br)cc3)[C@H](c3ccccc3)[C@@H](C(=O)NCCOCCOCCOCCOCCOCCOCN)[C@@H](O)[C@@]21O
Activity (HeLa): inactive

CC(=O)NCCOCCOCCNC(=O)Cc1cc(=O)oc2cc(N(C)C)ccc12
Activity (HL-60 [11]): inactive | Activity [12]: Not Active | Activity [13]: Not Active | Activity [14]: Not Active

COc1ccc([C@@]23Oc4cc(OC)cc(OC)c4[C@]2(O)[C@H](O)C[C@H]3c2ccccc2)cc1 (racemic) [ROCAGLAOL]
Activity (HL-60 [15]): Active | Activity (HL-60 [16]): inactive | Activity (HL-60 [17]): inactive | IC50 (HepG2 [4]; [29]): 70 nM | Activity (H9c2 [18]): Not Active | IC50 (HCT-15; [27]): 6 nM | IC50 (MCF7 [5]; [28]): 4 nM | Activity (HL-60 [19]): inactive | IC50 (HL-60 [6]): 3 nM | Activity (HL-60 [20]): inactive | Activity (HL-60 [21]): Active | Activity (HL-60 [22]): inactive | Activity (HL-60 [11]): Active | Activity (HL-60 [23]): Active | Activity (HepG2 [24]): Active | IC50 (HCT-116): 6 nM | Activity [10]: Not Active | IC50 (MCF7 [7]; [28]): 4 nM | IC50 (KB): 2 nM

COc1cccc2c1C(=O)c1c(O)c3c(c(O)c1C2=O)C[C@@](O)(C(=O)CO)C[C@@H]3O[C@H]1C[C@H](N)[C@H](O)[C@H](C)O1 [DOXORUBICIN]
fold change (FC) (H9c2 [25]): 3 | IC50 (HepG2 [4]; [29]): 240 nM | IC50 (HCT-15; [27]): 81 nM | IC50 (MCF7 [5]; [28]): 12 nM | IC50 (HL-60 [6]): 13 nM | Activity (HL-60 [23]): Active | fold change (FC) (HL-60 [26]): 14 | IC50 (HCT-116): 6 nM | IC50 (MCF7 [7]; [28]): 58 nM | IC50 (KB): 1 nM

COc1cc(OC)c2c(c1)O[C@@]1(c3ccccc3)[C@H](c3ccccc3)C[C@@H](O)[C@@]21O
IC50 (HepG2 [4]; [29]): > 10000 nM | IC50 (HCT-15; [27]): 8000 nM | IC50 (MCF7 [5]; [28]): 10000 nM | IC50 (HL-60 [6]): 6000 nM | IC50 (HCT-116): 6000 nM | Activity [10]: Not Active | IC50 (MCF7 [7]; [28]): 10000 nM | IC50 (KB): 2500 nM

CC[C@@]1(O)C(=O)OCc2c1cc1n(c2=O)Cc2cc3ccccc3nc2-1 [CAMPTOTHECIN]
IC50 (HepG2 [4]; [29]): 455 nM | IC50 (HCT-15; [27]): 3 nM | IC50 (MCF7 [5]; [28]): 10 nM | IC50 (HL-60 [6]): 6 nM | IC50 (HCT-116): 2 nM | IC50 (MCF7 [7]; [28]): 3 nM | IC50 (KB): 38 nM

Source: ChEMBL document CHEMBL1152982, “Synthetic analogue of rocaglaol displays a potent and selective cytotoxicity in cancer cells: involvement of apoptosis inducing factor and caspase-12” (J Med Chem, 2009)
